Results taken from ChEMBL document CHEMBL1150199, “Preparation, characterization, and antiviral activity of microbial metabolites of stemodin” (J Nat Prod, 1991).
≈ marks a conversion by molar mass, not a printed value. Calls of active or inactive are those of the source. The calls are words filed in the database; no cut-off is given here.

What was measured:
[1] = test system: Human alphaherpesvirus 1; experiment: Antiviral activity against HSV1 in african green monkey Vero cells assessed as reduction in number of plaques after 66 hrs; assay type: functional, organism-based
Procedure, shortened: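 Confluent Vero monolayers were seeded at 2 × 10^4 cells/well in DMEM with 10% calf serum. Samples were dissolved in DMSO, diluted in medium and added in triplicate at 100, 50, 20, 10, 5, 2 and 1 µg/ml, with 30 PFU HS-1 per well. Wells were incubated 66 h at 37° under ~15% CO2, then formaldehyde-fixed, crystal violet-stained and scored visually. The value is the lowest concentration giving the stated % plaque reduction.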

[2] = Cytotoxicity against african green monkey Vero cells after 66 hrs; assay type: cell-based; conditions: chlorocebus sabaeus
Procedure, shortened: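 Confluent Vero monolayers in DMEM with 10% calf serum received triplicate serial dilutions of DMSO-dissolved samples at 1–100 µg/ml, with higher levels where needed. The cytotoxic concentration is reported as CD50.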

[3] = test system: Human alphaherpesvirus 1; experiment: Antiviral activity against HSV1 in african green monkey Vero cells assessed as reduction in number of plaques at 0.005 mg/ml after 66 hrs; assay type: functional; parameters: scale not given: the % may be the effect or the level left
Procedure, shortened: (§1)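 Vero cells seeded at 2 × 10^4 per 200 µl well in DMEM with 10% calf serum, grown to confluence at 37° under ~15% CO2. Medium replaced with compound dilutions in triplicate, each well inoculated with 30 PFU HSV-1. Incubated 66 h, then formaldehyde-fixed and crystal violet-stained. Plaque reduction was scored visually.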

[4] = test system: Human alphaherpesvirus 1; experiment: Antiviral activity against HSV1 in african green monkey Vero cells assessed as reduction in number of plaques at 0.1 mg/ml after 66 hrs; assay type: functional; parameters: scale not given: the % may be the effect or the level left; procedure, shortened: as §1

| SMILES | Activity [1] | CC50 at 66 h [2] [µg/mL] | Activity [3] [%] | Activity [4] [%] |
| --- | --- | --- | --- | --- |
| CC1(C)C[C@H](O)C[C@@]2(C)[C@H]1C[C@H](O)[C@H]1C[C@H]3C[C@]12CC[C@]3(C)O | inactive | 70 (≈ 217 µM) | – | – |
| C[C@@]1(CO)[C@H](O)CC[C@@]2(C)[C@H]1CC[C@H]1C[C@@H]3C[C@@]12CC[C@]3(O)CO [APHIDICOLIN] | – | 200 (≈ 591 µM) | 100 | – |
| C[C@]1(CO)C[C@H](O)C[C@@]2(C)[C@H]1CC[C@H]1C[C@H]3C[C@]12CC[C@@]3(O)CO | – | > 399 | – | – |
| CC1(C)C[C@H](O)C[C@@]2(C)[C@H]1CC[C@@]1(O)C[C@H]3C[C@]12CC[C@]3(C)O | – | 300 (≈ 930 µM) | – | 93 |
| CC1(C)C[C@H](O)C[C@@]2(C)[C@H]1C[C@@H](O)[C@H]1C[C@H]3C[C@]12CC[C@]3(C)O | – | 200 (≈ 620 µM) | – | 33 |
| C[C@]1(CO)C[C@H](O)C[C@@]2(C)[C@H]1CC[C@H]1C[C@H]3C[C@]12CC[C@]3(C)O | – | > 399 | – | – |
| CC1(C)C[C@H](O)C[C@@]2(C)[C@H]1C[C@H](O)[C@@]1(O)C[C@H]3C[C@@]21CC[C@]3(C)O | inactive | 40 (≈ 118 µM) | – | – |
| CC1(C)C[C@H](O)C[C@@]2(C)[C@H]1CC[C@H]1C[C@H]3C[C@]12CC[C@]3(C)O [STEMODIN] | – | 40 (≈ 131 µM) | – | – |
| C[C@@]1(CO)C[C@H](O)C[C@@]2(C)[C@H]1CC[C@@]1(O)C[C@H]3C[C@]12CC[C@]3(C)O | inactive | 660 (≈ 1950 µM) | – | – |
| C[C@@]1(CO)C[C@H](O)C[C@@]2(C)[C@H]1CC[C@H]1C[C@H]3[C@H](O)[C@]12CC[C@]3(C)O | inactive | 70 (≈ 207 µM) | – | – |
| C[C@@]1(CO)C[C@H](O)C[C@@]2(C)[C@H]1CC[C@H]1C[C@H]3C[C@]12CC[C@]3(C)O | – | 200 (≈ 620 µM) | – | 67 |
| CC1(C)C[C@H](O)C[C@@]2(C)[C@H]1CC[C@H]1C[C@@]3(O)C[C@]12CC[C@]3(C)O | – | 150 (≈ 465 µM) | – | 27 |
